OX1R antag-1 = blocks the human orexin 1 receptor | O43613 | OX1R-expressing cells, FRET antagonist read-out | inhibition, % at 6.6 µM | 1.8% of 330,000 active | AID 485270; in the data active = inhibition mostly above about 38%, no sharp cut-off; inactive = mostly below about 40%;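 note: 0% = agonist challenge alone and 100% = reference antagonist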
Target sequence (O43613 whole entry, looked up): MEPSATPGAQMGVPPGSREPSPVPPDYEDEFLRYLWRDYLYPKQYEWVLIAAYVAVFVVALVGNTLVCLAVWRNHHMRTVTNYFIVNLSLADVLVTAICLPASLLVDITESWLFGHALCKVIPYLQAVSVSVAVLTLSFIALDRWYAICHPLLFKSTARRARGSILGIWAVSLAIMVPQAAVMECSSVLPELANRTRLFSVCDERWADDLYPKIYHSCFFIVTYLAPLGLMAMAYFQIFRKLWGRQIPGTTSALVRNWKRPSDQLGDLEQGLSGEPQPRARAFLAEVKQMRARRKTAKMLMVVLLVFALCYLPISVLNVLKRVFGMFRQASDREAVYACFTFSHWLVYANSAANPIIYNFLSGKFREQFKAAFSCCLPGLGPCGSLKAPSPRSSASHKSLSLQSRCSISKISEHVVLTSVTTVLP
OX1R antag-2 = blocks the human orexin 1 receptor; O43613; CHO/OX1R cells, Fluo-8 calcium fluorescence, orexin A; inhibition, % at 5 µM; 0.43% of 330,000 active; AID 434989;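 active = inhibition above its plate's threshold, mean inhibition of all tested compounds on the plate plus 3 SD, cut at about 37% in these data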;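 note: 0% = orexin A challenge wells and 100% = SB-334867-A antagonist wells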
GPR7 antagonist = antagonists of human GPR7 (neuropeptides B/W receptor 1) | 1.1% of 290,000 active | P48145 | GPR7-expressing cells, fluorescence antagonist assay | AID 1861 | inhibition, % at 4.4 µM; in the data active = inhibition above about 16%, passing the limit was not always enough;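 note: cells stimulated with the agonist NPW; 0% = agonist with vehicle and 100% = vehicle without agonist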
zfTRPN1 agonist = agonists of zebrafish TRPN1 channel; activation, % at 3 µM; 0.18% of 220,000 active; HEK293 zebrafish TRPN1-YFP, Fluo-8 calcium fluorescence; 100% = response to 87 µM carbachol;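 active = activation above its plate's cutoff, the mean activation of test wells on that plate plus 3 SD, cut at about 19% in these data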;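 note: 0% = DMSO alone and 100% = 87 µM carbachol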
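Material – zebrafish TRPN1-YFP in HEK293 cells · Doses – 3 µM single point · Schedule – dye 1 h 37 °C plus 30 min RT · Signal – Fluo-8 calcium fluorescence, excitation 470-495 nm, emission 515-575 nm · Read-out – % activation versus carbachol response · Control set – carbachol high, DMSO low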
TRPML3 agonist = activates the human TRPML3 channel; activation, % at 3 µM; Q8TDD5; AID 1448; HEK293 TRPML3-YFP, Fluo-8 calcium fluorescence; 100% = the carbachol control signal; 0.29% of 220,000 active;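 active = activation above its plate's cutoff, the mean activation of the plate's test wells plus 3 SD, cut at about 12% in these data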;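 note: 0% = DMSO only wells and 100% = carbachol wells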
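Test system – HEK293 line with stable expression of human TRPML3-YFP channel · Control set – carbachol 87 µM final as high control (100%), DMSO as low control (0%) · Signal – Fluo-8 calcium dye fluorescence, ex 470-495, em 515-575 nm · Incubation – 1-h 37 °C dye load, 5-s basal, 120-s post-compound reads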
CHO parental Ca = signal in parental CHO cells, OX1R antagonist counter-screen; parental CHO-K1, ATP-induced calcium, Fluo-8 fluorescence; inhibition, % at 5.6 µM; 0.63% of 330,000 active; AID 463079;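 active = inhibition above that plate's mean sample inhibition plus 3 SD, cut at about 26% in these data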;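 note: 0% = ATP-challenged DMSO wells and 100% = DMSO wells without ATP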
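Test system: untransfected parental CHO cell line; also added: ATP stimulus; dosing: 5.6 µM, single dose; signal: calcium-sensitive Fluo-8 fluorescence; measure: percent inhibition of ATP-evoked calcium rise, normalized to controls; benchmarks: low control ATP plus DMSO, high control DMSO only; replication: one well per compound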
GPR7 antag cf = confirmation of human GPR7 antagonists; shares compounds with GPR7 antagonist; GPR7-expressing cells, calcium fluorescence antagonist mode; inhibition, % at 4.4 µM; 52% of 2,400 active; AID 1952; in the data active = inhibition above about 24%;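 note: stimulated with the GPR7 agonist NPW; 0% = agonist plus vehicle and 100% = vehicle alone without agonist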
MCHR1 antagonist = MCHR1 (human) antagonism in GPR7 counter-screen; shares compounds with GPR7 antagonist; MCHR1-expressing cells, fluorescence antagonist assay; inhibition, % at 4.4 µM; 62% of 2,400 active; in the data active = inhibition above about 22%;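 note: 0% = vehicle with agonist and 100% = vehicle without agonist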
* hit, by the source's call; . = not tested or not shown. An excerpt weighted towards active compounds, which were near 3.2% of everything screened.

SMILES | OX1R antag-1 | OX1R antag-2 | GPR7 antagonist | zfTRPN1 agonist | TRPML3 agonist | CHO parental Ca | GPR7 antag cf | MCHR1 antagonist
N#CC1(c2ccccc2)CCC(NCCc2ccccc2)CC1 (stereo unspecified) | 7 | -57 | 40* | . | . | -10 | 7 | 2
Cc1nc(-c2ccc(S(=O)(=O)N3CCOCC3)cc2)cs1 | 22 | -3 | 27* | . | . | -9 | -7 | 16
COc1cccc(CNC(=O)CCC2CCCN(Cc3cc4ccccc4o3)C2)c1 (stereo unspecified) | 5 | -45 | -3 | 0 | 1 | -5 | . | .
COc1cccc(CNC(=O)CN2C(=O)COc3ccc(S(=O)(=O)N4CCOCC4)cc32)c1 | 23 | -13 | 32* | . | . | -10 | -9 | 3
CCc1cccc(NC(=O)C2CCN(S(=O)(=O)c3ccc4c(c3)CC(C)N4C(C)=O)CC2)c1 (stereo unspecified) | 16 | -17 | 7 | . | . | 14 | . | .
O=S(=O)(NC1CCCC1)c1ccc(S(=O)(=O)N2CCc3ccccc32)cc1 | 32 | -3 | 47* | 8 | 4 | 39* | 62* | 61*
CCSc1nsc(NC(=O)Nc2ccccc2F)n1 | 34 | 4 | 1 | . | . | 20 | . | .
CC1CN(C(=O)CCC(=O)NCc2ccc(F)cc2)c2ccccc2S1 (stereo unspecified) | 4 | -35 | 28* | . | . | -11 | -5 | 11
CN(Cc1cccs1)C(=O)CCCc1c[nH]c2ccccc12 | 20 | -23 | 33* | 32* | 32* | -10 | 33* | 45*
CCOc1ccc(-n2c(O)cc(=O)[nH]c2=O)cc1 | 7 | -18 | -4 | 1 | 0 | -10 | . | .
CSCCC(NS(=O)(=O)c1ccc(C)cc1)C(=O)NC1CCCCCC1 (stereo unspecified) | 25 | -34 | . | . | . | -32 | . | .
Clc1ccc(-c2c[n+](Cc3ccc(Cl)cc3Cl)c3n2CCCCC3)cc1 | 6 | -17 | 23* | -2 | -1 | -10 | 26* | 27*
NC(Cc1c[nH]c2ccccc12)C(=O)NCc1ccco1 (stereo unspecified) | 25 | -17 | 1 | 1 | 0 | -5 | . | .
COc1ccccc1N1CCN(C(=O)COc2ccc(Cl)cc2Br)CC1 | 22 | -17 | 28* | 0 | 0 | -15 | 48* | 47*
O=C(CSc1nnc(-c2ccc(Cl)cc2)n1Cc1ccco1)NCc1ccc2c(c1)OCO2 | 25 | -19 | 34* | -2 | -2 | -20 | 32* | 24*
O=C(c1cccc(Cl)c1)N1CCCC(C(=O)N2CCN(c3ccccc3)CC2)C1 (stereo unspecified) | 10 | -21 | -11 | . | . | -23 | . | .
O=C(CS(=O)(=O)c1ccccc1)Nc1ncc([N+](=O)[O-])s1 | 27 | -5 | -13 | . | . | 3 | . | .
CC(C)(C)N(NC(=O)c1ccccc1)C(=O)c1cccc(C(=O)N(NC(=O)c2ccccc2)C(C)(C)C)c1 | 16 | -6 | 42* | -1 | 0 | -20 | 31* | 23*
C=CCSc1nsc(NC(=O)Nc2ccc(F)cc2)n1 | 70* | -1 | 36* | . | . | 51* | 61* | 61*
O=C(NCCc1ccccc1)c1cc(S(=O)(=O)N2CCCC2)ccc1F | 14 | -6 | 26* | . | . | -20 | 11 | -4
Cc1ccccc1S(=O)(=O)N1[C@@H](c2ccc(Br)cc2)C(C(=O)O)=CC[C@H]1c1ccc(Cl)cc1 | 34 | 7 | . | . | . | -12 | . | .
Cc1cccn2c(=O)c3cc(C(=O)NC4CCCC4)n(C)c3nc12 | 23 | -28 | 1 | . | . | -22 | . | .
S=C(NCc1ccccc1)Nc1ccc(Oc2ccccc2)cc1 | 16 | -9 | 28* | . | . | 23 | 15 | 29*
O=C(C#Cc1ccccc1)c1ccco1 | 23 | 25 | 56* | . | . | 16 | 58* | 66*
O=C(O)C1CCCN1C(=O)NC1CCCCC1 (stereo unspecified) | 14 | 1 | 2 | . | . | 13 | . | .

High-throughput results from PubChem.
